In ChEMBL document CHEMBL1141158, “New 5-hydroxytryptamine(1A) receptor ligands containing a norbornene nucleus: synthesis and in vitro pharmacological evaluation” (J Med Chem, 2005):

How the values were obtained:
[1] = target: T1, 5-hydroxytryptamine receptor 2C (Rattus norvegicus, UniProt P08909); experiment: Inhibition of 1 nM [3H]mesulergine binding to Serotonin 5-HT2C receptor from rat brain cortex
T1 sequence (P08909 whole entry): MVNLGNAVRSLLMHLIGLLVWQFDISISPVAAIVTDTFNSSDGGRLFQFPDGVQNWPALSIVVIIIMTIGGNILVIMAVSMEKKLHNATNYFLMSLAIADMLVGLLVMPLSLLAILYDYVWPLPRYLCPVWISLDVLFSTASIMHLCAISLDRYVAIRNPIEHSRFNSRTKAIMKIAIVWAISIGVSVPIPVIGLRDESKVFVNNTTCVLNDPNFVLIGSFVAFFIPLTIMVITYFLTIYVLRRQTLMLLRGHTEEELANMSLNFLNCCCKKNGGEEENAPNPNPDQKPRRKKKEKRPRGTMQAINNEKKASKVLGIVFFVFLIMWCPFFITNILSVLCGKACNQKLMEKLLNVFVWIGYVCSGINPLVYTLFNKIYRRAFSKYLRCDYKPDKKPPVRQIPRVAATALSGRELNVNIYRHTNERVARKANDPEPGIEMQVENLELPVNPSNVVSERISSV

[2] = target: 5-hydroxytryptamine receptor 2A (Rattus norvegicus, UniProt P14842); experiment: Inhibition of 0.4 nM [3H]ketanserin binding to Serotonin 5-HT2A receptor from rat brain cortex
[3] = target: T2, 5-hydroxytryptamine receptor 1A (Rattus norvegicus, UniProt P19327); experiment: Inhibition of [3H]8-OH-DPAT binding to Serotonin 5-HT1A receptor from rat brain cortex
T2 sequence (P19327 whole entry): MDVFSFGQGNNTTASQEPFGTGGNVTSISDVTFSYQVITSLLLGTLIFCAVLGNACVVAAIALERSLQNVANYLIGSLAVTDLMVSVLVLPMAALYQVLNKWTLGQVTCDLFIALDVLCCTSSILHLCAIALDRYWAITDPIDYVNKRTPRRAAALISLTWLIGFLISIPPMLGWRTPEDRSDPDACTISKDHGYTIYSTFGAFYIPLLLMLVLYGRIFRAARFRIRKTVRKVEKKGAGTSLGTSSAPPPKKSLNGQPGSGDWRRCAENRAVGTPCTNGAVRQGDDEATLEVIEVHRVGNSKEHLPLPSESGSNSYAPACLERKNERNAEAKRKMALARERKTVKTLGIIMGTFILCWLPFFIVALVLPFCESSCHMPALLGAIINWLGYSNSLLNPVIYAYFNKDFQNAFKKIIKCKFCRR

[4] = target: T3, Adrenergic receptor alpha-1 (Rattus norvegicus, UniProt P15823+P23944+P43140); experiment: Inhibition of [3H]prazosin bindign to Adrenergic alpha 1 receptor from rat brain cortex
T3 sequence (P15823 whole entry): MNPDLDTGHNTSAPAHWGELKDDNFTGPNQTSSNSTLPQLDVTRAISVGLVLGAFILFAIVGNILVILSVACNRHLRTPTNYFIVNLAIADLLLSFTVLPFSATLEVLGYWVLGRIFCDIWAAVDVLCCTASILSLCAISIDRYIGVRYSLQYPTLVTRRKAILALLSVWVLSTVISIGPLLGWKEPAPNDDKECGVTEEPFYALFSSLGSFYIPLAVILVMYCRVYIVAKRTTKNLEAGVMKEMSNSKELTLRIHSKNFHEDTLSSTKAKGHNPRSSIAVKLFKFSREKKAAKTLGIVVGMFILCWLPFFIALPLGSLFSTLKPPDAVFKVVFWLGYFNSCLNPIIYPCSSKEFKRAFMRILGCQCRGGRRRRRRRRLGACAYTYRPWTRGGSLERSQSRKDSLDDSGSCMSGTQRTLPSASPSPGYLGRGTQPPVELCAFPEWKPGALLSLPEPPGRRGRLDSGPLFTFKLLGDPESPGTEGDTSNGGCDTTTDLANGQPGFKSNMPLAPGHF
T3 sequence (P23944 whole entry): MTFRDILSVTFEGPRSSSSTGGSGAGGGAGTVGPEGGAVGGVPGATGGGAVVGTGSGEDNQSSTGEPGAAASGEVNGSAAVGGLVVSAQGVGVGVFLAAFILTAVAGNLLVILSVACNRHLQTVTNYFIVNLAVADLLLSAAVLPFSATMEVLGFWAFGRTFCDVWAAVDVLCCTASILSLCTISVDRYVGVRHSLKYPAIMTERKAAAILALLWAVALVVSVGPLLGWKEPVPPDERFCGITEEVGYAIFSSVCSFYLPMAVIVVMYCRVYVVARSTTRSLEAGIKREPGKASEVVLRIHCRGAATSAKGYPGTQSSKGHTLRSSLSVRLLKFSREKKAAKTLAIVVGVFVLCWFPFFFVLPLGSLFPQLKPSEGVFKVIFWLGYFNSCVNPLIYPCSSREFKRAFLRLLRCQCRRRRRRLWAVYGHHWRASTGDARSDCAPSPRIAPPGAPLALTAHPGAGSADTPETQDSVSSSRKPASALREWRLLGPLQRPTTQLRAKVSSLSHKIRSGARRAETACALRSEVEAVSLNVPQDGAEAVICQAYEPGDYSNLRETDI
T3 sequence (P43140 whole entry): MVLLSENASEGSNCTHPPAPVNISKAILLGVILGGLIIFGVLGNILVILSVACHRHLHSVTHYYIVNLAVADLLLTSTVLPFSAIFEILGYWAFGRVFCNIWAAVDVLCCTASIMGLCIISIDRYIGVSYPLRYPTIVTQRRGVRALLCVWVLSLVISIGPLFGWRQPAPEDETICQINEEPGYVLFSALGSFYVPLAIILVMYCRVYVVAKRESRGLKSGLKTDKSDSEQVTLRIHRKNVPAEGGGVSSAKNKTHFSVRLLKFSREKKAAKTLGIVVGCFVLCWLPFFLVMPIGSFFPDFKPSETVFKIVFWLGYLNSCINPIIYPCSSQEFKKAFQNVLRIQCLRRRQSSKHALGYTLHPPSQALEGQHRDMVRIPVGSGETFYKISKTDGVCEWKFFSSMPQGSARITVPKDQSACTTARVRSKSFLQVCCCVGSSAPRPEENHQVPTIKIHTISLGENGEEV
Outline: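 Cortical membranes in 50 mM Tris-HCl pH 7.4, 10 mg fresh tissue per tube, with [3H]prazosin 0.4 nM final; 30 min at 25 °C, then vacuum filtration on GF/B and scintillation counting. 10 μM phentolamine defined nonspecific binding. Six test concentrations in triplicate; IC50 from competition curves, Ki by Cheng–Prusoff using Scatchard KD.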

[5] = target: D(1A) dopamine receptor (Rattus norvegicus, UniProt P18901); experiment: Inhibition of [3H]SCH-23,390 binding to Dopamine D1 receptor from rat striatum
Outline: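 Rat striatal membranes washed twice by 50 000g spins, resuspended in Tris-HCl pH 7.1 with NaCl, KCl, CaCl2, MgCl2, ascorbic acid, 10 μM pargyline; 3 mg fresh tissue per tube. [3H]SCH-23390 at 0.4 nM final, 15 min at 37 °C, GF/B filtration, scintillation counting. Nonspecific with 0.1 μM piflutixol. Six concentrations in triplicate; IC50 converted to Ki by Cheng–Prusoff.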

[6] = target: D(2) dopamine receptor (Rattus norvegicus, UniProt P61169); experiment: Inhibition of [3H]spiperone binding to Dopamine D2 receptor from rat striatum
Outline: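 Rat striatal membranes washed twice at 50 000g, resuspended in Tris-HCl pH 7.1 with NaCl, KCl, CaCl2, MgCl2, ascorbic acid, 10 μM pargyline; 3 mg fresh tissue per tube. [3H]spiperone 0.4 nM final, 15 min at 37 °C, GF/B filtration, scintillation counting. Nonspecific defined with 1 μM (+)-butaclamol. Six concentrations, triplicate; Ki via Cheng–Prusoff.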

[7] = target: T4, Adrenergic receptor alpha-2 (Rattus norvegicus, UniProt P22086+P19328+P22909); experiment: Inhibition of [3H]yohimbine binding to Adrenergic receptor alpha 2 receptor from rat brain cortex
T4 sequence (P22086 whole entry): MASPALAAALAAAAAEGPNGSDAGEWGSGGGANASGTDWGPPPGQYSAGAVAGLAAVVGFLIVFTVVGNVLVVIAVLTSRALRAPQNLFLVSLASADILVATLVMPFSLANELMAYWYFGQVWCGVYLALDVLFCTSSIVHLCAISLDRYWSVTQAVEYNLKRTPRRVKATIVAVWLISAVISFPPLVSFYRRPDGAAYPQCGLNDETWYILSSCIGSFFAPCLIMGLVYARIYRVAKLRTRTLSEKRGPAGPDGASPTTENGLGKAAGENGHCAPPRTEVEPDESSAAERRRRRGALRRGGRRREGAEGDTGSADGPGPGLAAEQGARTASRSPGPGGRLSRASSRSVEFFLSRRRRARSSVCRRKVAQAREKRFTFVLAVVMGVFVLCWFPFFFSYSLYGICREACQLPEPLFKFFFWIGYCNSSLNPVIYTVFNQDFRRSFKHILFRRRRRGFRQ
T4 sequence (P19328 whole entry): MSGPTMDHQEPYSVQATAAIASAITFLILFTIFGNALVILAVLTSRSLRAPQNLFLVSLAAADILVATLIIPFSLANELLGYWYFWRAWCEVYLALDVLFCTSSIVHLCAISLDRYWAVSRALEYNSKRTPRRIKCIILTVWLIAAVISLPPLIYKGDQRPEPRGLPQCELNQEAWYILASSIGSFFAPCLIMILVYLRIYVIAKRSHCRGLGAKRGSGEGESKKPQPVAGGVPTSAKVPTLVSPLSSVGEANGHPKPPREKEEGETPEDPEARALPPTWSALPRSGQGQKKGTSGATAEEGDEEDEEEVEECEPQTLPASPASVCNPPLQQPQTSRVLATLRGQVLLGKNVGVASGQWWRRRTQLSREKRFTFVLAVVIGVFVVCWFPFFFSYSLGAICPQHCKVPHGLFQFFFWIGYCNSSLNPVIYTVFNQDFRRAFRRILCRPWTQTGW
T4 sequence (P22909 whole entry): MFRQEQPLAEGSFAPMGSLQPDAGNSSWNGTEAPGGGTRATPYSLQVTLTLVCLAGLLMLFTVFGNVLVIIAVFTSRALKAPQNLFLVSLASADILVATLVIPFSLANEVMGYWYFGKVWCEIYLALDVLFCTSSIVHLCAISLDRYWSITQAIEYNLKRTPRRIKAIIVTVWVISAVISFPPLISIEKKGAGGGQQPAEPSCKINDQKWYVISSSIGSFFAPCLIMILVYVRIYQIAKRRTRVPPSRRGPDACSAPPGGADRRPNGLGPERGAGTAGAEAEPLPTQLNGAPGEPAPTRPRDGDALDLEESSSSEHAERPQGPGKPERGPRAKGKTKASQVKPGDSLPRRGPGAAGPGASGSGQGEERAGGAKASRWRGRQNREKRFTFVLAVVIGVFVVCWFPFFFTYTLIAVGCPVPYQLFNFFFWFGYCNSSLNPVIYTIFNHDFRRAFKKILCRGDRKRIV
Outline: (§1)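 Brain cortex homogenized in 5 mM Tris-HCl/5 mM EDTA, washed three times at 50 000g, resuspended in 50 mM Tris-HCl/0.5 mM EDTA pH 7.5; 10 mg fresh tissue per tube. [3H]yohimbine 1 nM final, 30 min at 25 °C, GF/B filtration, scintillation counting. Six concentrations in triplicate; IC50 converted to Ki (Cheng–Prusoff).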

[8] = target: T4, Adrenergic receptor alpha-2; experiment: Inhibition of [3H]yohimbine binding to Adrenergic alpha 2 receptor from rat brain cortex; outline: as §1

Chain of D(1A) dopamine receptor (P18901 whole entry): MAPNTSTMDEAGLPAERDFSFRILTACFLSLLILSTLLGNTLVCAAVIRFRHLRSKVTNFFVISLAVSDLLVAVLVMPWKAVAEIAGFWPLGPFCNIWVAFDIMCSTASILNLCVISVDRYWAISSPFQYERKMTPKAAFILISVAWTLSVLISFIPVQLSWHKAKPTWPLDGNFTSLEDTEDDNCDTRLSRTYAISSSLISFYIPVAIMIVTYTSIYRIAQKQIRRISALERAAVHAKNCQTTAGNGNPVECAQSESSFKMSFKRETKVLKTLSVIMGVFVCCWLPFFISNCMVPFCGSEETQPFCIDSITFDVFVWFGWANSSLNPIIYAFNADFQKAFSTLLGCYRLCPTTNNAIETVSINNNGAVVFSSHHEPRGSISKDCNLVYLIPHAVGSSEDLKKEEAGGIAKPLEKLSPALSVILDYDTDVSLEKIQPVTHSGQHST
Chain of 5-hydroxytryptamine receptor 2A (P14842 whole entry): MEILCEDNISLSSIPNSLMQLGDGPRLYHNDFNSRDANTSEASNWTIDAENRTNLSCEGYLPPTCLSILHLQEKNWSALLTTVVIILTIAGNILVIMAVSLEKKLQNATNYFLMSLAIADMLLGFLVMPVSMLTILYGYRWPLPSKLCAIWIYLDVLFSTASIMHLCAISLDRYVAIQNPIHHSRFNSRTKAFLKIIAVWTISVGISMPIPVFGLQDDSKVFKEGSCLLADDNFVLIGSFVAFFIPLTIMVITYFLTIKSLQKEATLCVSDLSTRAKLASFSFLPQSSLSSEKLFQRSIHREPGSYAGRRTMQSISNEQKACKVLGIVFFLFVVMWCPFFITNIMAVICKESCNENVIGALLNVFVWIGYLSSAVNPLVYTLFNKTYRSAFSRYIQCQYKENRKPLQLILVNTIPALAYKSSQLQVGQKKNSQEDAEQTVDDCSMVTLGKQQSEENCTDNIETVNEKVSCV
Chain of D(2) dopamine receptor (P61169 whole entry): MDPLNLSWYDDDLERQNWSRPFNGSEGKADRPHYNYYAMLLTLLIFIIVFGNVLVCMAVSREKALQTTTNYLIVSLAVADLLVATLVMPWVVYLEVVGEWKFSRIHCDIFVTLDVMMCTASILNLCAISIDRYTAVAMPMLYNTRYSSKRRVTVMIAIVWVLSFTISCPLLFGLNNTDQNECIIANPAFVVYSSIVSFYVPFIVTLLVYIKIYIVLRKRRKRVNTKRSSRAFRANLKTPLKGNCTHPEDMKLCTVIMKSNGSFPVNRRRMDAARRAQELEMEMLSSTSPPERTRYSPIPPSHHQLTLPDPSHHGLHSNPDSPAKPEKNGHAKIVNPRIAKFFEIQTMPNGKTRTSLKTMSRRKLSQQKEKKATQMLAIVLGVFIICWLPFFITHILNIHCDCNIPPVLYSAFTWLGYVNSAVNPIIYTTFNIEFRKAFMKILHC

| SMILES | Ki [1] | Ki [2] | Ki [3] | Ki [4] | Ki ([5]; read-out: Ki) | Ki ([6]; read-out: Ki) | Ki [7] | Ki [6] | Ki [8] | Ki [5] |
| --- | --- | --- | --- | --- | --- | --- | --- | --- | --- | --- |
| O=C1C2C3C=CC(C3)C2C(=O)N1OCCCN1CCN(c2ccccn2)CC1 (stereo not drawn) | > 10000 nM | > 10000 nM | 30.3 nM | – | – | – | – | – | – | – |
| O=C1C2C3C=CC(C3)C2C(=O)N1OCCN1CCN(c2cccc(C(F)(F)F)c2)CC1 (stereo not drawn) | > 10000 nM | 4010 nM | 2.14 nM | > 10000 nM | > 10000 nM | > 10000 nM | > 10000 nM | – | – | – |
| O=C1C2C3C=CC(C3)C2C(=O)N1OCCCN1CCN(c2cccc(C(F)(F)F)c2)CC1 (stereo not drawn) | > 10000 nM | 2680 nM | 5.13 nM | 358 nM | 4510 nM | 670 nM | 4680 nM | – | – | – |
| O=C1C2C3C=CC(C3)C2C(=O)N1OCCCN1CCN(c2cccc(Cl)c2)CC1 (stereo not drawn) | 733 nM | 547 nM | 3.36 nM | 141 nM | > 10000 nM | – | 1710 nM | Not Active | – | – |
| O=C1C2C3C=CC(C3)C2C(=O)N1OCCN1CCN(c2ncccn2)CC1 (stereo not drawn) | – | > 10000 nM | 384 nM | – | – | – | – | – | – | – |
| O=C1C2C3C=CC(C3)C2C(=O)N1OCCCN1CCN(c2ncccn2)CC1 (stereo not drawn) | > 10000 nM | 118 nM | 49.5 nM | – | – | – | – | – | – | – |

Further lines, results first:

| Ki [1] | Ki [2] | Ki [3] | Ki [4] | Ki ([5]; read-out: Ki) | Ki ([6]; read-out: Ki) | Ki [7] | Ki [6] | Ki [8] | Ki [5] | SMILES |
| --- | --- | --- | --- | --- | --- | --- | --- | --- | --- | --- |
| > 10000 nM | 2700 nM | 27.1 nM | – | – | – | – | – | – | – | O=C1C2C3C=CC(C3)C2C(=O)N1OCCN1CCN(c2cccc(Cl)c2)CC1 (stereo not drawn) |
| > 10000 nM | > 10000 nM | – | 747 nM | > 10000 nM | > 10000 nM | – | – | 691 nM | – | O=C1C2C3C=CC(C3)C2C(=O)N1OCCN1CCN(c2ccccc2Cl)CC1 (stereo not drawn) |
| > 10000 nM | > 10000 nM | 0.021 nM | 75.3 nM | > 10000 nM | > 10000 nM | 3650 nM | – | – | – | COc1ccccc1N1CCN(CCCON2C(=O)C3C4C=CC(C4)C3C2=O)CC1 (stereo not drawn) |
| > 10000 nM | 3510 nM | 382 nM | – | – | – | – | – | – | – | O=C1C2C3C=CC(C3)C2C(=O)N1OCCN1CCN(c2ccccn2)CC1 (stereo not drawn) |
| 423 nM | 3900 nM | 4.13 nM | 128 nM | – | – | 3140 nM | Not Active | – | Not Active | O=C1C2C3C=CC(C3)C2C(=O)N1OCCCN1CCN(c2ccccc2Cl)CC1 (stereo not drawn) |
| > 10000 nM | > 10000 nM | 45 nM | – | – | – | – | – | – | – | COc1ccccc1N1CCN(CCON2C(=O)C3C4C=CC(C4)C3C2=O)CC1 (stereo not drawn) |
